Legend:
[1] = Partition coefficient (logP); assay type: physicochemical; conditions: octanol/water
L1210 = assay: in vitro antitumor activity (cytotoxicity) against the murine leukemia L1210 cell; assay type: functional, cell-based; conditions: Mus musculus
Mus musculus [2] = assay: antitumor activity (survival) by the oral administration of 100 mg/kg scheduled treatment (Q1D x 5) in BDF1 mice inoculated with L1210 leukemia; assay type: functional, organism-based; design: dose 100 mg/kg; conditions: at 100 mg/kg
In short: (§1)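 BDF1 mice inoculated with L1210 leukaemia and fasted before dosing. Complexes suspended in 0.2 mL 0.5% Tween 80 and given by stomach catheter on days 1-5 (Q1D × 5). Activity expressed as T/C (%), the ratio of mean survival time (days) of treated versus control mice.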

Mus musculus [3] = assay: antitumor activity (survival) by the oral administration of 150 mg/kg scheduled treatment (Q1D x 5) in BDF1 mice inoculated with L1210 leukemia; toxic; assay type: functional, organism-based; design: dose 150 mg/kg; in short: as §1
Mus musculus [4] = assay: antitumor activity (survival) by the oral administration of 150 mg/kg scheduled treatment (Q1D x 5) in BDF1 mice inoculated with L1210 leukemia; assay type: functional, organism-based; design: dose 150 mg/kg; conditions: at 150 mg/kg; in short: as §1

Row | logP [1] | Substance | ED50 (L1210) | T/C (Mus musculus [4]) | further results
1 | 1.54 | [Pt(O2CC3H7)4(dach)]dach : trans-(+/-)-1,2-diaminocyclohexane [listing 1 of 2 here] | – | – | –
2 | – | [Pt(O2CC3H7)4(dach)]dach : trans-(+/-)-1,2-diaminocyclohexane [listing 2 of 2 here] | 6.2 µM | – | T/C (Mus musculus [2]): 108%; T/C (Mus musculus [3]): Toxic
3 | 2.54 | [Pt(O2CC4H9)4(dach)]dach : trans-(+/-)-1,2-diaminocyclohexane [listing 1 of 2 here] | – | – | –
4 | – | [Pt(O2CC4H9)4(dach)]dach : trans-(+/-)-1,2-diaminocyclohexane [listing 2 of 2 here] | > 50 µM | 107% | –
5 | 3.03 | [Pt(O2CC5H11)4(dach)]dach : trans-(+/-)-1,2-diaminocyclohexane [listing 1 of 2 here] | – | – | –
6 | – | [Pt(O2CC5H11)4(dach)]dach : trans-(+/-)-1,2-diaminocyclohexane [listing 2 of 2 here] | > 50 µM | 98.9% | –
7 | -1.59 | [Pt(O2CCH3)4(dach)]dach [listing 1 of 2 here] | – | – | –
8 | – | [Pt(O2CCH3)4(dach)]dach [listing 2 of 2 here] | 25.8 µM | 100% | –
9 | – | [Pt(OH)4(dach)]dach | 32.6 µM | 112% | –

Source: ChEMBL document CHEMBL1132999, “Synthesis and oral antitumor activity of tetrakis(carboxylato)platinum(IV) complexes” (J Med Chem, 2000)
